Assay results reported in ChEMBL document CHEMBL1777792, “Synthesis and evaluation of indole-based new scaffolds for antimicrobial activities--identification of promising candidates” (Bioorg Med Chem Lett, 2011).

Legend:
Escherichia coli [1] = test: Antibacterial activity against Escherichia coli harboring ampicillin-resistance gene encoding plasmid at 257 ug/ml after 24 hrs by disc diffusion assay; type: functional; conditions: read-out: DIZ
How it was run: (§1)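 Disc diffusion used an E. coli strain carrying a plasmid that encodes an ampicillin-resistance gene. Inhibition zone diameters were recorded and compared against the corresponding solvent controls.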

Candida albicans [2] = test: Antifungal activity against Candida albicans in yeast extract-peptone-glucose medium at 257 ug/ml after 48 hrs by disc diffusion assay; type: functional; conditions: read-out: DIZ
How it was run: (§2)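 Solid-phase assay on YEPD agar spread with a set number of C. albicans cells. Compound solution and reference solvent spotted onto 0.5 cm discs. Plates incubated at 30 °C, and inhibition zone diameter measured against solvent control.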

Candida albicans [3] = test: Antifungal activity against Candida albicans in yeast extract-peptone-glucose medium at 257 ug/ml after 48 hrs by disc diffusion assay in presence of 100 ug/ml of calcofluor white; type: functional
How it was run: (§3)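 Disc diffusion on YEPD agar containing a cell-wall-disrupting agent (SDS, Congo red or calcofluor white) and spread with a set number of C. albicans cells. Compound and reference solvent spotted on 0.5 cm discs. Incubated at 30 °C, then inhibition zone diameter measured against solvent.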

Candida albicans [4] = test: Antifungal activity against Candida albicans in yeast extract-peptone-glucose medium at 257 ug/ml after 48 hrs by disc diffusion assay in presence of 150 ug/ml of congo red; type: functional; how it was run: as §3
Candida albicans [5] = test: Antifungal activity against Candida albicans in yeast extract-peptone-glucose medium at 257 ug/ml after 48 hrs by disc diffusion assay in presence of 0.01% of sodium dodecylsulphate; type: functional; conditions: read-out: DIZ; how it was run: as §3
Candida albicans [6] = test: Antifungal activity against Candida albicans in yeast extract-peptone-glucose medium at 257 ug/ml after 48 hrs by disc diffusion assay in presence of […]; type: functional; conditions: in the assay text read “20 ug/ml” for “150 ug/ml”
How it was run: (§4)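 Tests whether compounds enhance the toxicity of rhodamine 6G, a substrate of the Cdr1p/Cdr2p drug pumps. YEPD agar containing R6G spread with C. albicans. Compound and solvent spotted on 0.5 cm discs, incubated at 30 °C, and zone diameter read relative to solvent control.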

Candida albicans [7] = test: Antifungal activity against Candida albicans in synthetic dextrose minimal medium after 48 hrs by ELISA based serial dilution method
Escherichia coli [8] = test: Antibacterial activity against Escherichia coli harboring ampicillin-resistance gene encoding plasmid at 600 ug/ml after 24 hrs by disc diffusion assay; type: functional; conditions: read-out: DIZ; how it was run: as §1
Candida albicans [9] = test: Antifungal activity against Candida albicans in yeast extract-peptone-glucose medium at 600 ug/ml after 48 hrs by disc diffusion assay; type: functional; conditions: read-out: DIZ; how it was run: as §2
Candida albicans [10] = test: Antifungal activity against Candida albicans in yeast extract-peptone-glucose medium at 600 ug/ml after 48 hrs by disc diffusion assay in presence of 100 ug/ml of calcofluor white; type: functional; how it was run: as §3
Candida albicans [11] = test: Antifungal activity against Candida albicans in yeast extract-peptone-glucose medium at 600 ug/ml after 48 hrs by disc diffusion assay in presence of 150 ug/ml of congo red; type: functional; how it was run: as §3
Candida albicans [12] = test: Antifungal activity against Candida albicans in yeast extract-peptone-glucose medium at 600 ug/ml after 48 hrs by disc diffusion assay in presence of 0.01% of sodium dodecylsulphate; type: functional; conditions: read-out: DIZ; how it was run: as §3
Candida albicans [13] = test: Antifungal activity against Candida albicans in yeast extract-peptone-glucose medium at 600 ug/ml after 48 hrs by disc diffusion assay in presence of […]; type: functional; conditions: in the assay text read “20 ug/ml” for “150 ug/ml”; how it was run: as §4
Escherichia coli [14] = test: Antibacterial activity against Escherichia coli harboring ampicillin-resistance gene encoding plasmid at 238 ug/ml after 24 hrs by disc diffusion assay; type: functional; conditions: read-out: DIZ; how it was run: as §1
Candida albicans [15] = test: Antifungal activity against Candida albicans in yeast extract-peptone-glucose medium at 238 ug/ml after 48 hrs by disc diffusion assay; type: functional; conditions: read-out: DIZ
How it was run: (§5)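 C. albicans cells at a set number were spread on YEPD agar, either plain or containing the cell-wall disruptant named in the line (SDS, Congo red or calcofluor white). Compound solution, or the reference solvent as control, was spotted onto 0.5 cm discs placed on the lawn. Plates were incubated at 30 °C and the inhibition zone diameter was measured.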

Candida albicans [16] = test: Antifungal activity against Candida albicans in yeast extract-peptone-glucose medium at 238 ug/ml after 48 hrs by disc diffusion assay in presence of 150 ug/ml of congo red; type: functional; how it was run: as §5
Candida albicans [17] = test: Antifungal activity against Candida albicans in yeast extract-peptone-glucose medium at 238 ug/ml after 48 hrs by disc diffusion assay in presence of 0.01% of sodium dodecylsulphate; type: functional; conditions: read-out: DIZ; how it was run: as §5
Candida albicans [18] = test: Antifungal activity against Candida albicans in yeast extract-peptone-glucose medium at 238 ug/ml after 48 hrs by disc diffusion assay in presence of […]; type: functional
How it was run: (§6)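 This is a C. albicans disc diffusion on YEPD agar containing rhodamine 6G, a substrate of the Cdr1p/Cdr2p ATP-dependent efflux pumps, to test for enhanced R6G toxicity. A set number of cells was spread, and 0.5 cm discs were spotted with compound solution or reference solvent. Plates were incubated at 30 °C and the zone diameter was measured.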

Escherichia coli [19] = test: Antibacterial activity against Escherichia coli harboring ampicillin-resistance gene encoding plasmid at 357 ug/ml after 24 hrs by disc diffusion assay; type: functional; conditions: read-out: DIZ; how it was run: as §1
Candida albicans [20] = test: Antifungal activity against Candida albicans in yeast extract-peptone-glucose medium at 357 ug/ml after 48 hrs by disc diffusion assay; type: functional; conditions: read-out: DIZ; how it was run: as §5
Candida albicans [21] = test: Antifungal activity against Candida albicans in yeast extract-peptone-glucose medium at 357 ug/ml after 48 hrs by disc diffusion assay in presence of 100 ug/ml of calcofluor white; type: functional; how it was run: as §5
Candida albicans [22] = test: Antifungal activity against Candida albicans in yeast extract-peptone-glucose medium at 357 ug/ml after 48 hrs by disc diffusion assay in presence of 150 ug/ml of congo red; type: functional; how it was run: as §5
Escherichia coli [23] = test: Antibacterial activity against Escherichia coli harboring ampicillin-resistance gene encoding plasmid at 187 ug/ml after 24 hrs by disc diffusion assay; type: functional; conditions: read-out: DIZ; how it was run: as §1
Candida albicans [24] = test: Antifungal activity against Candida albicans in yeast extract-peptone-glucose medium at 187 ug/ml after 48 hrs by disc diffusion assay; type: functional; conditions: read-out: DIZ; how it was run: as §5
Candida albicans [25] = test: Antifungal activity against Candida albicans in yeast extract-peptone-glucose medium at 187 ug/ml after 48 hrs by disc diffusion assay in presence of 100 ug/ml of calcofluor white; type: functional; how it was run: as §5
Candida albicans [26] = test: Antifungal activity against Candida albicans in yeast extract-peptone-glucose medium at 187 ug/ml after 48 hrs by disc diffusion assay in presence of 150 ug/ml of congo red; type: functional; how it was run: as §5
Candida albicans [27] = test: Antifungal activity against Candida albicans in yeast extract-peptone-glucose medium at 187 ug/ml after 48 hrs by disc diffusion assay in presence of 0.01% of sodium dodecylsulphate; type: functional; conditions: read-out: DIZ; how it was run: as §5
Candida albicans [28] = test: Antifungal activity against Candida albicans in yeast extract-peptone-glucose medium at 187 ug/ml after 48 hrs by disc diffusion assay in presence of […]; type: functional; how it was run: as §6
Escherichia coli [29] = test: Antibacterial activity against Escherichia coli harboring ampicillin-resistance gene encoding plasmid at 545 ug/ml after 24 hrs by disc diffusion assay; type: functional; conditions: read-out: DIZ; how it was run: as §1
Candida albicans [30] = test: Antifungal activity against Candida albicans in yeast extract-peptone-glucose medium at 545 ug/ml after 48 hrs by disc diffusion assay; type: functional; conditions: read-out: DIZ; how it was run: as §5
Candida albicans [31] = test: Antifungal activity against Candida albicans in yeast extract-peptone-glucose medium at 545 ug/ml after 48 hrs by disc diffusion assay in presence of 100 ug/ml of calcofluor white; type: functional
How it was run: (§7)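 C. albicans cells were spread at a set number over YEPD agar containing the additive named in the line. Discs 0.5 cm across were placed on the lawn and spotted with test compound solution or reference solvent. Plates were incubated at 30 °C. The inhibition zone diameter was measured in mm and compared with the solvent-control disc.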

Candida albicans [32] = test: Antifungal activity against Candida albicans in yeast extract-peptone-glucose medium at 545 ug/ml after 48 hrs by disc diffusion assay in presence of 150 ug/ml of congo red; type: functional; how it was run: as §7
Candida albicans [33] = test: Antifungal activity against Candida albicans in yeast extract-peptone-glucose medium at 545 ug/ml after 48 hrs by disc diffusion assay in presence of 0.01% of sodium dodecylsulphate; type: functional; conditions: read-out: DIZ; how it was run: as §5
Candida albicans [34] = test: Antifungal activity against Candida albicans in yeast extract-peptone-glucose medium at 545 ug/ml after 48 hrs by disc diffusion assay in presence of 150 ug/ml of rhodamine 6G; type: functional; how it was run: as §7

O=C(C(=O)N1CCCC1)c1cn(CCCn2cc(C(=O)C(=O)N3CCCC3)c3cc(Br)ccc32)c2ccc(Br)cc12
zone of inhibition at 257 µg/mL (Escherichia coli [1]): 13.5 mm | zone of inhibition at 257 µg/mL (Candida albicans [2]): 11.5 mm | diameter of the inhibition zone (DIZ) (Candida albicans [3]): 11.5 mm | diameter of the inhibition zone (DIZ) (Candida albicans [4]): 11.5 mm | zone of inhibition at 257 µg/mL (Candida albicans [5]): 11.5 mm | diameter of the inhibition zone (DIZ) (Candida albicans [6]): 12 mm | IC50 (Candida albicans [7]): 29.2 mM

O=C(NCc1ccccc1)C(=O)c1cn(Cc2ccc(Cn3cc(C(=O)C(=O)NCc4ccccc4)c4ccccc43)cc2)c2ccccc12
zone of inhibition at 600 µg/mL (Escherichia coli [8]): 9 mm | zone of inhibition at 600 µg/mL (Candida albicans [9]): 12.5 mm | diameter of the inhibition zone (DIZ) (Candida albicans [10]): 11.5 mm | diameter of the inhibition zone (DIZ) (Candida albicans [11]): 10.5 mm | zone of inhibition at 600 µg/mL (Candida albicans [12]): 12.5 mm | diameter of the inhibition zone (DIZ) (Candida albicans [13]): 11 mm | IC50 (Candida albicans [7]): 0.02 mM

O=C(C(=O)N1CCCCC1)c1cn(CCCCCCn2cc(C(=O)C(=O)N3CCCCC3)c3ccccc32)c2ccccc12
zone of inhibition at 238 µg/mL (Escherichia coli [14]): 7.5 mm | zone of inhibition at 238 µg/mL (Candida albicans [15]): 6.5 mm | diameter of the inhibition zone (DIZ) (Candida albicans [16]): 6 mm | zone of inhibition at 238 µg/mL (Candida albicans [17]): 6.5 mm | diameter of the inhibition zone (DIZ) (Candida albicans [18]): 5.5 mm

O=C(C(=O)N1CCOCC1)c1cn(CCCCCCn2cc(C(=O)C(=O)N3CCOCC3)c3ccccc32)c2ccccc12
zone of inhibition at 357 µg/mL (Escherichia coli [19]): 7.5 mm | zone of inhibition at 357 µg/mL (Candida albicans [20]): 5.5 mm | diameter of the inhibition zone (DIZ) (Candida albicans [21]): 6.5 mm | diameter of the inhibition zone (DIZ) (Candida albicans [22]): 6.5 mm

O=C(C(=O)N1CCCC1)c1cn(Cc2ccc(Cn3cc(C(=O)C(=O)N4CCCC4)c4ccccc43)cc2)c2ccccc12
zone of inhibition at 187 µg/mL (Escherichia coli [23]): 7 mm | zone of inhibition at 187 µg/mL (Candida albicans [24]): 7.5 mm | diameter of the inhibition zone (DIZ) (Candida albicans [25]): 6.5 mm | diameter of the inhibition zone (DIZ) (Candida albicans [26]): 7 mm | zone of inhibition at 187 µg/mL (Candida albicans [27]): 8 mm | diameter of the inhibition zone (DIZ) (Candida albicans [28]): 7 mm

O=C(C(=O)N1CCCC1)c1cn(CCCCCCn2cc(C(=O)C(=O)N3CCCC3)c3ccccc32)c2ccccc12
zone of inhibition at 545 µg/mL (Escherichia coli [29]): 11.5 mm | zone of inhibition at 545 µg/mL (Candida albicans [30]): 14.5 mm | diameter of the inhibition zone (DIZ) (Candida albicans [31]): 11 mm | diameter of the inhibition zone (DIZ) (Candida albicans [32]): 10.5 mm | zone of inhibition at 545 µg/mL (Candida albicans [33]): 15.5 mm | diameter of the inhibition zone (DIZ) (Candida albicans [34]): 12.5 mm
